Results taken from ChEMBL document CHEMBL1148425, “New fatty acid oxidation inhibitors with increased potency lacking adverse metabolic and electrophysiological properties” (Bioorg Med Chem Lett, 2004).

Experiments:
[1] = Metabolic stability (% remaining at 30 mins) in human S9.; type: ADME; conditions: human S9 fraction
Summary of the method: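 Incubated 30 min with human liver S9 (2 mg/mL protein, NADH added), n=2. Reported as % parent remaining.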

[2] = biological target: T1, Peroxisomal acyl-coenzyme A oxidase 1 (Rattus norvegicus) (UniProt P07872); assay: Inhibition of rat heart mitochondrial Palmitoyl-CoA oxidation at 30 uM
T1 sequence (whole entry): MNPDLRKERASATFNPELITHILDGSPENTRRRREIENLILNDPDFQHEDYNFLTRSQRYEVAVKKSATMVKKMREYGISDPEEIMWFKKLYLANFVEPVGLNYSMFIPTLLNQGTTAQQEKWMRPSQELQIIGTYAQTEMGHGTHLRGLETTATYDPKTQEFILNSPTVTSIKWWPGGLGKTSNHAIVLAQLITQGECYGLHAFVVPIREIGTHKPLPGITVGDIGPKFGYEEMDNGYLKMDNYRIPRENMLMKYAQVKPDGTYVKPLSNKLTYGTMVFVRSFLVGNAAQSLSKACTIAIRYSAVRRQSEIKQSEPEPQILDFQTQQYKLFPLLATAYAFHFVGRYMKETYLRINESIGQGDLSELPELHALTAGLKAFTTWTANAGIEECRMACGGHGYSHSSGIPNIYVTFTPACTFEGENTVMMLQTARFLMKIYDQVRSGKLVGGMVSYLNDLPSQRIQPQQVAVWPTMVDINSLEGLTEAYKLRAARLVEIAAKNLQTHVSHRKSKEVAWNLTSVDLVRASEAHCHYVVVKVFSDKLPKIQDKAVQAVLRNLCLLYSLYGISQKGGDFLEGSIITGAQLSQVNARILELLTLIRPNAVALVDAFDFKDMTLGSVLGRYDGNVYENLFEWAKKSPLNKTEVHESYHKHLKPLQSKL
Summary of the method: (§1)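 Rat heart mitochondrial preparations incubated with 1-[¹⁴C]-palmitoylCoA as the long-chain fatty acid oxidation substrate. Oxidation inhibition was reported as % inhibition at the listed test concentration, averaged from two or three measurements.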

[3] = biological target: T2, Cytochrome P450 3A4 (Homo sapiens, UniProt P08684); assay: Inhibition of cytochrome P450 3A4 (human)
T2 sequence (P08684 whole entry): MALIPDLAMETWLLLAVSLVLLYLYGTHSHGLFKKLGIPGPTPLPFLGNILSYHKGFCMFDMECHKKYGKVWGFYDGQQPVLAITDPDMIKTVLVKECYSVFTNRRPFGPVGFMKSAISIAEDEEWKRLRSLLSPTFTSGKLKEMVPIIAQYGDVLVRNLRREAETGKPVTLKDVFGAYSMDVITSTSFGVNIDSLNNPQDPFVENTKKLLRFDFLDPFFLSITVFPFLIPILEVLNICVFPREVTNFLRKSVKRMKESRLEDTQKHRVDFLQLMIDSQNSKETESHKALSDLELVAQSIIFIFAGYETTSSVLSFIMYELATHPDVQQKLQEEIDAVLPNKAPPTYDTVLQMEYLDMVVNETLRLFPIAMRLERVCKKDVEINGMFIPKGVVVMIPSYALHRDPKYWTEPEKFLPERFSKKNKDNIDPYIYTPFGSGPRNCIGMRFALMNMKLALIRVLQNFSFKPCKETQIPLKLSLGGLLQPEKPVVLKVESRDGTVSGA

[4] = species on record: Cavia porcellus; assay: Electrophysiological effect on isolated guinea pig heart as change in S-H interval at 3 uM; type: functional
[5] = biological target: T3, Cytochrome P450 1A2 (Homo sapiens, UniProt P05177); assay: Inhibition of human cytochrome P450 1A2
T3 sequence (P05177 whole entry): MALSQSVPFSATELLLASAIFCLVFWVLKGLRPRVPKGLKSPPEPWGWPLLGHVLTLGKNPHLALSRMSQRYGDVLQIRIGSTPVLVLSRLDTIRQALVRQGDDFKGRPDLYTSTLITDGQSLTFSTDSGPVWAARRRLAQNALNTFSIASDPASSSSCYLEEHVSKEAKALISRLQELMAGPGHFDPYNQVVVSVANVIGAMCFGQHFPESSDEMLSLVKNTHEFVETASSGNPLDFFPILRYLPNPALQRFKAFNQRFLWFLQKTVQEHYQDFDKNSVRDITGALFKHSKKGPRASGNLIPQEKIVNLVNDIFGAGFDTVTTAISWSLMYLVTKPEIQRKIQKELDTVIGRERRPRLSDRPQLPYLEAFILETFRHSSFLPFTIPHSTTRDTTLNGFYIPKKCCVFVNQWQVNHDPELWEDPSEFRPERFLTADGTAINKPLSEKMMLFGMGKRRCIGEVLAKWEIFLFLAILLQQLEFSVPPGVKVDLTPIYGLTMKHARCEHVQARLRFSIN

[6] = species on record: Cavia porcellus; assay: Electrophysiological effect on isolated guinea pig heart as change in H-V interval at 3 uM; type: functional
[7] = biological target: Cytochrome P450 2C9 (Homo sapiens, UniProt P11712); assay: Inhibition of cytochrome P450 2C9 (human)
Sequence of Cytochrome P450 2C9 (P11712 whole entry, the tested form may be a part): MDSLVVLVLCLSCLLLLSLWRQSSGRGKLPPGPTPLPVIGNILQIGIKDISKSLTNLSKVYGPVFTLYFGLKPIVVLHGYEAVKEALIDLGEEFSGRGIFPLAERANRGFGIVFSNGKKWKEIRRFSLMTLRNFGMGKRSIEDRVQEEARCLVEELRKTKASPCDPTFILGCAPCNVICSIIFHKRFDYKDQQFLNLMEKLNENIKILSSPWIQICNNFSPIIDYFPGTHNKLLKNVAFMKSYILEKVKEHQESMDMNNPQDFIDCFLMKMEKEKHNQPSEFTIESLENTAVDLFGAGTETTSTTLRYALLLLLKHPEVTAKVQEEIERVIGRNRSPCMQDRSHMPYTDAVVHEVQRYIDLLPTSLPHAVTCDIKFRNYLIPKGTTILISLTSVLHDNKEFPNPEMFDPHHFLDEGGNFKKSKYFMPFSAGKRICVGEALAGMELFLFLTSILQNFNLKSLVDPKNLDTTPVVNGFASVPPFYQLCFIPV

[8] = species on record: Cavia porcellus; assay: Electrophysiological effect on isolated guinea pig heart as change in coronary perfusion pressure at 3 uM; type: functional
[9] = Half life in rat after 1 mg/kg i.v. administration; type: ADME, organism-based; parameters: dose 1 mg/kg, route intravenous; conditions: in vivo, iv
[10] = Clearance of compound in rat after 1 mg/kg i.v. administration; type: ADME, organism-based; parameters: dose 1 mg/kg, route intravenous; conditions: plasma, iv, read-out: Clp
[11] = species on record: Cavia porcellus; assay: Electrophysiological effect on isolated guinea pig heart as change in coronary perfusion pressure at 10 uM; type: functional
[12] = Half life in rat after 2 mg/kg peroral administration; type: ADME, organism-based; parameters: dose 2 mg/kg, route oral; conditions: in vivo, po
[13] = species on record: Cavia porcellus; assay: Electrophysiological effect on isolated guinea pig heart as change in H-V interval at 10 uM; type: functional
[14] = Volume of distribution of compound in rat after 1 mg/kg i.v. administration; type: ADME, organism-based; parameters: dose 1 mg/kg, route intravenous; conditions: in vivo, iv, read-out: Vdss
[15] = biological target: T2, Cytochrome P450 3A4; assay: Inhibition of human cytochrome P450 3A4
[16] = species on record: Cavia porcellus; assay: Electrophysiological effect on isolated guinea pig heart as change in S-H interval at 10 uM; type: functional
[17] = Maximum concentration in rat after 2 mg/kg peroral administration; type: ADME, organism-based; parameters: dose 2 mg/kg, route oral; conditions: in vivo, po
[18] = Total concentration in rat after 1 mg/kg i.v. administration in 24 hours; type: ADME, organism-based; parameters: dose 1 mg/kg, route intravenous; conditions: in vivo, iv
[19] = Total concentration in rat after 2 mg/kg peroral administration in 24 hours; type: ADME, organism-based; parameters: dose 2 mg/kg, route oral; conditions: in vivo, po
[20] = Oral bioavailability in rat (dose 2 mg/kg); type: ADME, organism-based; conditions: in vivo
[21] = Time to reach maximum concentration in rat after 2 mg/kg peroral administration; 4-6; type: ADME, organism-based; parameters: dose 2 mg/kg, route oral; conditions: in vivo, po
[22] = biological target: T1, Peroxisomal acyl-coenzyme A oxidase 1 (Rattus norvegicus); assay: Inhibition of rat heart mitochondrial Palmitoyl-CoA oxidation at 100 uM; summary of the method: as §1

## Cc1nc2cc(OC[C@H](O)CN3CCN(CC(=O)N[C@H](C)c4ccc5ccccc5c4)CC3)ccc2s1
[1]
  remaining at 0.5 h: 45%

## Cc1nc2cc(OC[C@H](O)CN3CCN(CC(=O)Nc4ccc5c(c4)CCC5)CC3)ccc2s1
[1]
  remaining at 0.5 h: 15%

## Cc1nc2cc(OC[C@H](O)CN3CCN(CC(=O)Nc4cccc5ccccc45)CC3)ccc2s1
[1]
  remaining at 0.5 h: 50%

## Cc1nc2cc(OC[C@H](O)CN3CCN(CC(=O)Nc4ccc(Cl)c(Cl)c4)CC3)ccc2s1
[1]
  remaining at 0.5 h: 29%

## Cc1nc2cc(OC[C@H](O)CN3CCN(CC(=O)Nc4ccc(C#N)cc4)CC3)ccc2s1
[2]
  inhibition: 42%

## Cc1nc2cc(OC[C@H](O)CN3CCN(CC(=O)Nc4ccc5c(c4)CCCC5)CC3)ccc2s1
[1]
  remaining at 0.5 h: 2%

## COc1ccc(NC(=O)CN2CCN(C[C@@H](O)COc3ccc4sc(C)nc4c3)CC2)cc1
[1]
  remaining at 0.5 h: 41%

## Cc1nc2cc(OC[C@H](O)CN3CCN(CC(=O)Nc4cccc5[nH]ccc45)CC3)ccc2s1
[1]
  remaining at 0.5 h: 35%

## Cc1nc2cc(OC[C@H](O)CN3CCN(CC(=O)Nc4ccc(Oc5ccccc5)cc4)CC3)ccc2s1
[1]
  remaining at 0.5 h: 18%

## Cc1nc2cc(OC[C@H](O)CN3CCN(CC(=O)N[C@H]4CCc5ccccc54)CC3)ccc2s1
[1]
  remaining at 0.5 h: 1%

## Cc1nc2cc(OC[C@H](O)CN3CCN(CC(=O)Nc4ccc(Cl)c(C(F)(F)F)c4)CC3)ccc2s1
[1]
  remaining at 0.5 h: 25%

## Cc1nc2cc(OC[C@H](O)CN3CCN(CC(=O)Nc4cccc5ncccc45)CC3)ccc2s1
[1]
  remaining at 0.5 h: 2%

## Cc1nc2cc(OC[C@H](O)CN3CCN(CC(=O)Nc4ccc(C(F)(F)F)cc4)CC3)ccc2s1
[1]
  remaining at 0.5 h: 28%

## Cc1nc2cc(OC[C@H](O)CN3CCN(CC(=O)N[C@@H](C)c4cccc5ccccc45)CC3)ccc2s1
[1]
  remaining at 0.5 h: 10%

## Cc1nc2cc(OC[C@H](O)CN3CCN(CC(=O)NC4Cc5ccccc5C4)CC3)ccc2s1
[1]
  remaining at 0.5 h: 2%

## Cc1nc2cc(OC[C@H](O)CN3CCN(CC(=O)NCCc4ccccc4)CC3)ccc2s1
[1]
  remaining at 0.5 h: 27%

## Cc1nc2cc(OC[C@H](O)CN3CCN(CC(=O)N[C@@H](C)c4ccccc4)CC3)ccc2s1
[1]
  remaining at 0.5 h: 23%

## Cc1nc2cc(OC[C@H](O)CN3CCN(CC(=O)Nc4cc(Cl)c(Cl)c(Cl)c4)CC3)ccc2s1
[1]
  remaining at 0.5 h: 34%

## Cc1nc2cc(OC[C@H](O)CN3CCN(CC(=O)Nc4cccc5nsnc45)CC3)ccc2s1
[1]
  remaining at 0.5 h: 11%

## Cc1ccc(NC(=O)CN2CCN(C[C@@H](O)COc3ccc4sc(C)nc4c3)CC2)cc1
[1]
  remaining at 0.5 h: 51%

## Cc1nc2cc(OC[C@H](O)CN3CCN(CC(=O)N[C@H](C)c4ccccc4)CC3)ccc2s1
[2]
  inhibition: 23%

## Cc1nc2cc(OC[C@H](O)CN3CCN(CC(=O)Nc4ccccc4-c4ccccc4)CC3)ccc2s1
[2]
  inhibition: 39%

## Cc1nc2cc(OC[C@H](O)CN3CCN(CC(=O)NCc4ccc(Cl)cc4)CC3)ccc2s1
[1]
  remaining at 0.5 h: 16%

## Cc1cc(NC(=O)CN2CCN(C[C@@H](O)COc3ccc4sc(C)nc4c3)CC2)c2ccccc2n1
[2]
  inhibition: 40%

## Cc1nc2cc(OC[C@H](O)CN3CCN(CC(=O)N[C@@H](C)c4ccc(F)cc4)CC3)ccc2s1
[1]
  remaining at 0.5 h: 10%

## Cc1nc2cc(OC[C@H](O)CN3CCN(CC(=O)Nc4ccccc4Oc4ccccc4)CC3)ccc2s1
[2]
  inhibition: 34%

## Cc1nc2cc(OC[C@H](O)CN3CCN(CC(=O)Nc4ccc(-c5ccccc5)cc4)CC3)ccc2s1
[3]
  IC50: 7.9 µM
[4]
  Delta S-H: 5 ms
[5]
  IC50: 31 µM
[6]
  Delta H-V: 0.5 ms
[7]
  IC50: 30 µM
[8]
  Delta CPP: -6.6 mmHg
[1]
  remaining at 0.5 h: 63%

## Cc1nc2cc(OC[C@H](O)CN3CCN(CC(=O)Nc4cccc5cccnc45)CC3)ccc2s1
[1]
  remaining at 0.5 h: 12%

## Cc1nc2cc(OC[C@H](O)CN3CCN(CC(=O)NCC4CCCCC4)CC3)ccc2s1
[1]
  remaining at 0.5 h: 29%

## Cc1nc2cc(OC[C@H](O)CN3CCN(CC(=O)Nc4ccc(Oc5ccc(Cl)cc5)cc4)CC3)ccc2s1
[1]
  remaining at 0.5 h: 64%

## Cc1nc2cc(OC[C@H](O)CN3CCN(CC(=O)Nc4ccccc4)CC3)ccc2s1
[1]
  remaining at 0.5 h: 47%

## CCn1c2ccccc2c2cc(NC(=O)CN3CCN(C[C@@H](O)COc4ccc5sc(C)nc5c4)CC3)ccc21
[9]
  half-life: 3 h
[10]
  clearance: 13.5 mL/min/kg
[4]
  Delta S-H: 0 ms
[5]
  IC50: > 100 µM
[11]
  Delta CPP: -0.4 mmHg
[6]
  Delta H-V: 0 ms
[12]
  half-life: 2.6 h
[13]
  Delta H-V: 0 ms
[14]
  Vd: 3.4 L/kg
[15]
  IC50: 39 µM
[16]
  Delta S-H: 1 ms
[17]
  Cmax: 26.3 ng/mL
[18]
  AUC at 24 h: 1320 ng·h/mL
[19]
  AUC at 24 h: 230 ng·h/mL
[7]
  IC50: > 100 µM
[20]
  bioavailability: 17.5%
[21]
  Tmax: 6 h
[8]
  Delta CPP: 0.7 mmHg
[1]
  remaining at 0.5 h: 62%

## Cc1nc2cc(OC[C@H](O)CN3CCN(CC(=O)N[C@H](C)c4ccc(F)cc4)CC3)ccc2s1
[2]
  inhibition: 40%

## Cc1nc2cc(OC[C@H](O)CN3CCN(CC(=O)Nc4cccc(Oc5ccccc5)c4)CC3)ccc2s1
[1]
  remaining at 0.5 h: 15%

## Cc1nc2cc(OC[C@H](O)CN3CCN(CC(=O)Nc4ccc(C(N)=O)cc4)CC3)ccc2s1
[22]
  inhibition: 35%

## Cc1nc2cc(OC[C@H](O)CN3CCN(CC(=O)N[C@@H](C)c4ccc5ccccc5c4)CC3)ccc2s1
[1]
  remaining at 0.5 h: 14%

## Cc1nc2cc(OC[C@H](O)CN3CCN(CC(=O)NC4CCCCC4)CC3)ccc2s1
[1]
  remaining at 0.5 h: 37%

## Cc1nc2cc(OC[C@H](O)CN3CCN(CC(=O)N[C@H]4CCCc5ccccc54)CC3)ccc2s1
[1]
  remaining at 0.5 h: 2%

## Cc1nc2cc(OC[C@H](O)CN3CCN(CC(=O)N[C@@H]4CCc5ccccc54)CC3)ccc2s1
[2]
  inhibition: 50%

## Cc1nc2cc(OC[C@H](O)CN3CCN(CC(=O)N[C@H](C)c4cccc5ccccc45)CC3)ccc2s1
[2]
  inhibition: 24%

## Cc1nc2cc(OC[C@H](O)CN3CCN(CC(=O)Nc4cccc(-c5ccccc5)c4)CC3)ccc2s1
[3]
  IC50: 37 µM
[4]
  Delta S-H: 3 ms
[5]
  IC50: 6 µM
[6]
  Delta H-V: 0 ms
[7]
  IC50: 24 µM
[8]
  Delta CPP: -4.3 mmHg
[1]
  remaining at 0.5 h: 58%

## Cc1nc2cc(OC[C@H](O)CN3CCN(CC(=O)Nn4nnc5ccccc54)CC3)ccc2s1
[2]
  inhibition: 16%
